Measurements as given in ChEMBL document CHEMBL1773044, “Potent, selective, and orally bioavailable inhibitors of mammalian target of rapamycin (mTOR) kinase based on a quaternary substituted dihydrofuropyrimidine” (J Med Chem, 2011).

How the values were obtained:
MCF7 = experiment: Antiproliferative activity against human MCF7 cells expressing neo/Her2 after 3 days by CellTiter-Glo luminescent cell viability assay; settings: MCF7, 72 h
PC-3 = experiment: Antiproliferative activity against human PC3 cells after 3 days by CellTiter-Glo luminescent cell viability assay; settings: PC-3, 72 h
[1] = Volume of distribution at steady state in mouse at 1 mg/kg, iv; format: ADME, organism-based; set-up: dose 1 mg/kg, route intravenous; settings: in vivo, read-out: Vdss
Outline: (§1)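 Mouse PK: iv dose 1 mg/kg given as a solution in 80% PEG/10% EtOH; po dose 5 mg/kg given as a suspension in MCT (0.5% methylcellulose/0.2% Tween 80).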

[2] = Half life in mouse at 1 mg/kg, iv; format: ADME, organism-based; set-up: dose 1 mg/kg, route intravenous; settings: in vivo; outline: as §1
Mus musculus [3] = experiment: (§2) AUC in mouse at 5 mg/kg, po; format: ADME, organism-based, Plasma; set-up: dose 5 mg/kg, route oral; settings: in vivo; outline: as §1
Mus musculus [4] = experiment: (§3) Oral bioavailability in mouse at 5 mg/kg; format: ADME, organism-based; settings: in vivo; outline: as §1
[5] = Plasma protein binding in human; format: ADME, cell-free; settings: read-out: PPB (converted)
[6] = Plasma protein binding in rat; format: ADME, cell-free; settings: read-out: PPB (converted)
[7] = Plasma protein binding in mouse; format: ADME, cell-free; settings: read-out: PPB (converted)
[8] = Clearance in mouse at 1 mg/kg, iv; format: ADME, organism-based; set-up: dose 1 mg/kg, route intravenous; settings: in vivo; outline: as §1
[9] = as §2; format: ADME, organism-based, Plasma; set-up: dose 5 mg/kg, route oral; settings: plasma; outline: as §1
[10] = as §3; format: ADME, organism-based; settings: in vivo; outline: as §1
Mus musculus [11] = experiment: In vivo inhibition of mTORC2 in NCR nude mouse xenografted with human NCI-PC3 cells assessed as reduction in phosphorylated Akt level at 25 to 100 mg/kg, po administered as single dose relative to control; values are per cent of control; settings: dose mg/kg 25-100
Mus musculus [12] = experiment: In vivo inhibition of mTORC1 in NCR nude mouse xenografted with human NCI-PC3 cells assessed as reduction in phosphorylated S6RP level at 25 to 100 mg/kg, po administered as single dose relative to control; values are per cent of control; settings: dose mg/kg 25-100
[13] = target: Serine/threonine-protein kinase mTOR (Homo sapiens, UniProt P42345); experiment: Inhibition of human recombinant mTOR expressed in insect cells using 4E-BP1 substrate after 30 mins by fluorescence resonance energy transfer assay
[14] = Selectivity ratio of Ki for human recombinant mTOR (1360-2549) over Ki for PI3Kalpha

## CCNC(=O)Nc1ccc(-c2nc(N3CCOC[C@@H]3C)c3c(n2)[C@@](C)(CCOC)OC3)cc1
MCF7
  IC50: 1200 nM
PC-3
  IC50: 284 nM

## C[C@H]1COCCN1c1nc(-c2ccc(NC(=O)NCCC#N)cc2)nc2c1COC2(C)C
MCF7
  IC50: 260 nM
PC-3
  IC50: 120 nM

## CCNC(=O)Nc1ccc(-c2nc(N3CCOCC3)c3c(n2)[C@](C)(CCO)OC3)cc1
MCF7
  IC50: 48 nM
PC-3
  IC50: 16 nM
[1]
  Vd: 1.5 L/kg
[2]
  half-life: 42.6 min
Mus musculus [3]
  AUC: 0.96 µM·h
Mus musculus [4]
  F: 56%
[5]
  fraction unbound: 0.22
[6]
  fraction unbound: 0.24
[7]
  fraction unbound: 0.17

## CCNC(=O)Nc1ccc(-c2nc(N3CCOC[C@@H]3C)c3c(n2)[C@](C)(CCC#N)OC3)cc1
MCF7
  IC50: 193 nM
PC-3
  IC50: 74 nM

## CCNC(=O)Nc1ccc(-c2nc(N3CCOCC3)c3c(n2)[C@](C)(CO)OC3)cc1
MCF7
  IC50: 280 nM
PC-3
  IC50: 220 nM

## C[C@H]1COCCN1c1nc(-c2ccc(NC(=O)NC3COC3)cc2)nc2c1COC2(C)C
MCF7
  IC50: 480 nM
PC-3
  IC50: 160 nM

## CCNC(=O)Nc1ccc(-c2nc(N3CCOC[C@@H]3C)c3c(n2)[C@@](C)(CO)OC3)cc1
MCF7
  IC50: 530 nM
PC-3
  IC50: 450 nM

## CCNC(=O)Nc1ccc(-c2nc(N3CCOCC3)c3c(n2)[C@@](C)(CCO)OC3)cc1
MCF7
  IC50: 490 nM
PC-3
  IC50: 210 nM

## CCNC(=O)Nc1ccc(-c2nc(N3CCOC[C@@H]3C)c3c(n2)[C@](C)(CC2CC2)OC3)cc1
MCF7
  IC50: 340 nM
PC-3
  IC50: 100 nM

## CCNC(=O)Nc1ccc(-c2nc(N3CCOCC3)c3c(n2)[C@@](C)(CO)OC3)cc1
MCF7
  IC50: 1700 nM
PC-3
  IC50: 960 nM

## CCNC(=O)Nc1ccc(-c2nc(N3C[C@H]4CC[C@@H](C3)O4)c3c(n2)[C@](C)(CCO)OC3)cc1
MCF7
  IC50: 22 nM
PC-3
  IC50: 17 nM
[1]
  Vd: 2 L/kg
[2]
  half-life: 46.2 min
Mus musculus [3]
  AUC: 0.78 µM·h
Mus musculus [4]
  F: 50%
[5]
  fraction unbound: 0.27
[6]
  fraction unbound: 0.26
[7]
  fraction unbound: 0.11

## C[C@H]1COCCN1c1nc(-c2ccc(NC(=O)NCCO)cc2)nc2c1COC2(C)C
[8]
  clearance: 53 mL/min/kg
MCF7
  IC50: 66 nM
PC-3
  IC50: 46 nM
[1]
  Vd: 1.5 L/kg
[2]
  half-life: 25.2 min
[9]
  AUC: 0.81 µM·h
[10]
  bioavailability: 22%
[5]
  fraction unbound: 0.28
[6]
  fraction unbound: 0.3
[7]
  fraction unbound: 0.19

## C[C@H]1COCCN1c1nc(-c2ccc(NC(=O)NC[C@@H](O)CO)cc2)nc2c1COC2(C)C
MCF7
  IC50: 1900 nM
PC-3
  IC50: 330 nM

## CCNC(=O)Nc1ccc(-c2nc(N3CCOC[C@@H]3C)c3c(n2)[C@](C)(CCO)OC3)cc1
MCF7
  IC50: 15 nM
PC-3
  IC50: 15 nM
[1]
  Vd: 1.5 L/kg
[2]
  half-life: 19.8 min
Mus musculus [3]
  AUC: 0.59 µM·h
Mus musculus [4]
  F: 110%
[5]
  fraction unbound: 0.13
[7]
  fraction unbound: 0.06
Mus musculus [11]
  level, % of control: 15%
Mus musculus [12]
  level, % of control: 15%

## C[C@H]1COCCN1c1nc(-c2ccc(NC(=O)Nc3cnn(C)c3)cc2)nc2c1COC2(C)C
MCF7
  IC50: 160 nM
PC-3
  IC50: 52 nM

## CCNC(=O)Nc1ccc(-c2nc(N3CCOC[C@@H]3C)c3c(n2)[C@@](C)(CC2CC2)OC3)cc1
MCF7
  IC50: 95 nM
PC-3
  IC50: 31 nM

## CCNC(=O)Nc1ccc(-c2nc(N3CCOC[C@@H]3C)c3c(n2)C(C)(C)OC3=O)cc1
MCF7
  IC50: 220 nM
PC-3
  IC50: 60 nM

## CCNC(=O)Nc1ccc(-c2nc(N3CCOCC3)c3c(n2)[C@@](C)(CC(C)(C)O)OC3)cc1
MCF7
  IC50: 170 nM
PC-3
  IC50: 140 nM

## CCNC(=O)Nc1ccc(-c2nc(N3CCOC[C@@H]3C)c3c(n2)[C@@](C)(CCC#N)OC3)cc1
MCF7
  IC50: 100 nM
PC-3
  IC50: 41 nM

## CCNC(=O)Nc1ccc(-c2nc(N3CCOC[C@@H]3C)c3c(n2)[C@](C)(CO)OC3)cc1
MCF7
  IC50: 192 nM
PC-3
  IC50: 95 nM

## CCNC(=O)Nc1ccc(-c2nc(N3CCOC[C@@H]3C)c3c(n2)[C@](C)(CCN(C)C)OC3)cc1
[8]
  clearance: 76 mL/min/kg
MCF7
  IC50: 1100 nM
PC-3
  IC50: 220 nM
[1]
  Vd: 2.6 L/kg
[2]
  half-life: 34.2 min
[9]
  AUC: 0.14 µM·h
[10]
  bioavailability: 6%
[5]
  fraction unbound: 0.41
[6]
  fraction unbound: 0.33
[7]
  fraction unbound: 0.22

## CCNC(=O)Nc1ccc(-c2nc(N3CCOCC3)c3sc(C(C)(C)O)cc3n2)cc1
[13]
  Ki: 3 nM
[14]
  Ratio Ki: 20

## CCNC(=O)Nc1ccc(-c2nc(N3CCOCC3)c3c(n2)[C@](C)(CC(C)(C)O)OC3)cc1
MCF7
  IC50: 27 nM
PC-3
  IC50: 28 nM
[1]
  Vd: 1 L/kg
[2]
  half-life: 16.2 min
Mus musculus [3]
  AUC: 0.66 µM·h
Mus musculus [4]
  F: 55%
[5]
  fraction unbound: 0.23
[6]
  fraction unbound: 0.21
[7]
  fraction unbound: 0.14

## CCNC(=O)Nc1ccc(-c2nc(N3CCOC[C@@H]3C)c3c(n2)C(C)(C)OC3)cc1
[8]
  clearance: 46 mL/min/kg
MCF7
  IC50: 52 nM
PC-3
  IC50: 78 nM
[1]
  Vd: 1.4 L/kg
[2]
  half-life: 24 min
[9]
  AUC: 6.1 µM·h
[10]
  bioavailability: 140%
[5]
  fraction unbound: 0.14
[6]
  fraction unbound: 0.08
[7]
  fraction unbound: 0.05
Mus musculus [11]
  level, % of control: 15%
Mus musculus [12]
  level, % of control: 15%

## CCNC(=O)Nc1ccc(-c2nc(N3CCOC[C@@H]3C)c3c(n2)[C@](C)(CCOC)OC3)cc1
MCF7
  IC50: 130 nM
PC-3
  IC50: 62 nM

## CCNC(=O)Nc1ccc(-c2nc(N3CCOCC3)c3c(n2)C(C)(C)OC3=O)cc1
MCF7
  IC50: 310 nM
PC-3
  IC50: 120 nM
[1]
  Vd: 0.57 L/kg
[2]
  half-life: 12.6 min
Mus musculus [3]
  AUC: 1.5 µM·h
Mus musculus [4]
  bioavailability: 23%
[5]
  fraction unbound: 0.02
[6]
  fraction unbound: 0.05
[7]
  fraction unbound: 0.02

## C[C@H]1COCCN1c1nc(-c2ccc(Nc3cccc(=O)[nH]3)cc2)nc2c1COC2(C)C
[8]
  clearance: 44 mL/min/kg
MCF7
  IC50: 120 nM
PC-3
  IC50: 120 nM
[1]
  Vd: 1.9 L/kg
[2]
  half-life: 132 min
[9]
  AUC: 0.31 µM·h
[10]
  bioavailability: 7%
[5]
  fraction unbound: 0.02
[6]
  fraction unbound: 0.04
[7]
  fraction unbound: 0.03

## CCNC(=O)Nc1ccc(-c2nc(N3CCOC[C@@H]3C)c3c(n2)[C@@](C)(CCO)OC3)cc1
MCF7
  IC50: 510 nM
PC-3
  IC50: 118 nM
[1]
  Vd: 2.4 L/kg
[2]
  half-life: 20.4 min
Mus musculus [3]
  AUC: 0.43 µM·h
Mus musculus [4]
  F: 65%
[5]
  fraction unbound: 0.14
[6]
  fraction unbound: 0.21
[7]
  fraction unbound: 0.06

## CCNC(=O)Nc1ccc(-c2nc(N3CCOC[C@@H]3C)c3c(n2)[C@](C)(CC(C)(C)O)OC3)cc1
MCF7
  IC50: 75 nM
PC-3
  IC50: 18 nM
[1]
  Vd: 1.3 L/kg
[2]
  half-life: 66 min
Mus musculus [3]
  AUC: 0.63 µM·h
Mus musculus [4]
  F: 53%
[5]
  fraction unbound: 0.18
[6]
  fraction unbound: 0.22
[7]
  fraction unbound: 0.09

## CCNC(=O)Nc1ccc(-c2nc(N3C[C@H]4CC[C@@H](C3)O4)c3c(n2)[C@@](C)(CCO)OC3)cc1
MCF7
  IC50: 160 nM
PC-3
  IC50: 66 nM

## CCNC(=O)Nc1ccc(-c2nc(N3CCOC[C@@H]3C)c3c(n2)[C@@](C)(CC(C)(C)O)OC3)cc1
MCF7
  IC50: 29 nM
PC-3
  IC50: 130 nM
[1]
  Vd: 2.7 L/kg
[2]
  half-life: 78 min
Mus musculus [3]
  AUC: 0.65 µM·h
Mus musculus [4]
  F: 73%
[5]
  fraction unbound: 0.34
[6]
  fraction unbound: 0.12
[7]
  fraction unbound: 0.15
